Source: PubChem BioAssay (Broad Institute)
IDH1 mut inh – blocks human IDH1 R132H reductase activity. diaphorase/resazurin fluorescence, 60 min. O75874. hit rate 0.18% among 70,000. inhibition, % at 10 µM; in the data active = inhibition above about 34%;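 note: 0% = DMSO and 100% = no enzyme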
KDM4C inh – inhibitors of human demethylase GASC-1 KDM4C. Q9H3R0. GST-KDM4C 2-372, H3K9me3 peptide, LANCE TR-FRET. inhibition, % at 12.5 µM. hit rate 0.15% among 96,000;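 active = mean replicate inhibition above about 25%, with at least 55% of replicates also reaching it, limit read from the data, passing the limit was not always enough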
Target sequence (Q9H3R0 2-372 limits assumed): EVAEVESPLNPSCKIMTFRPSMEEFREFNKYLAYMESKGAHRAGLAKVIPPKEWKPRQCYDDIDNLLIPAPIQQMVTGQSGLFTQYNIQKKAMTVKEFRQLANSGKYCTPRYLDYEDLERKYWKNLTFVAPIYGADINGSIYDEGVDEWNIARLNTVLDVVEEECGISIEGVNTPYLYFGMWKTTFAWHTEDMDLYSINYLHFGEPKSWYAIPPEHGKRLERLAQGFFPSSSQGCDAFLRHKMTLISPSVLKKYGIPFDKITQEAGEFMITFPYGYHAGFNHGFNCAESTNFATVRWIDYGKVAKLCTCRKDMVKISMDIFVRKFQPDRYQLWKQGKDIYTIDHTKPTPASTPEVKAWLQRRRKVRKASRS
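Material: N-terminal GST-fused human GASC-1 (KDM4C) fragment, residues 2-372. Input: 10 nM enzyme. Incubation: enzyme reaction 30 min, then detection 60 min, both room temperature. Doses: one test concentration per compound. Read-out basis: inhibition from TR-FRET ratio decrease. Detection: LANCE TR-FRET, excitation 340 nm, emissions 618 and 671 nm.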
Pf Dd2 growth – inhibitors of Plasmodium falciparum Dd2 growth; P. falciparum Dd2 growth, SYBR Green, 72 h; active compounds read low; activity change, % at 10 µM; hit rate 2.3% among 94,000; in the data active = activity change below about -80%
Tcruzi prolif – blocks T. cruzi growth in NIH3T3 culture; T. cruzi beta-gal in NIH3T3, GalScreen luminescence, 90 h; inhibition, % at 8.34 µM; hit rate 5.9% among 77,000;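 active = mean inhibition above about 93%, with at least 55% of replicates each passing it, limit read from the data, passing the limit was not always enough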
* hit, by the source's call; . = no result shown. In the library only some 5.8% were active in any assay of this set; here they are far more common.

SMILES	IDH1 mut inh	KDM4C inh	Pf Dd2 growth	Tcruzi prolif
COc1ccc(C(=O)O[C@H]2CC(C)=CC[C@]3(C)[C@@H]2[C@](O)(C(C)C)C[C@@H]3O)cc1	0	.	.	.
C[C@H](CO)N1C[C@H](C)[C@@H](CN(C)S(=O)(=O)c2ccc(C(F)(F)F)cc2)OCc2ccccc2-c2c(n(C)c3ccccc23)C1=O	.	-1	-90*	.
COCC(=O)N1[C@@H](C#N)[C@H](c2ccccc2-c2ccccc2)[C@@H]1CO	.	0	-86*	.
CCC(=O)N1[C@@H](C#N)[C@@H](c2ccccc2-c2cccc(C)c2)[C@@H]1CO	.	-1	-25	.
C[C@H]1CN([C@@H](C)CO)C(=O)c2c(c3ccccc3n2C)-c2ccccc2CO[C@@H]1CN(C)C(=O)Cc1ccccc1	.	-2	-91*	77
C[C@@H]1CN([C@H](C)CO)S(=O)(=O)c2ccc(C#Cc3ccc(F)cc3)cc2O[C@H]1CN(C)C(=O)NC1CCCCC1	.	-2	-59	87
C[C@@H]1CN([C@H](C)CO)C(=O)c2cccc(NC(=O)Nc3ccc(C(F)(F)F)cc3)c2O[C@@H]1CN(C)Cc1ccc(C(=O)Nc2ccccc2N)cc1	.	0	-90*	.
CC(C)NC(=O)Nc1ccc2c(c1)C(=O)N(C)[C@H]1CC[C@H](CC(=O)NCC(F)(F)F)O[C@H]1CO2	.	0	2	-9
COc1ccc(NC(=O)N(C)C[C@@H]2OCCCC[C@H](C)Oc3ccc(NC(=O)Nc4ccc(C(F)(F)F)cc4)cc3C(=O)N([C@@H](C)CO)C[C@@H]2C)cc1	0	-2	-7	120*
COc1ccccc1C#Cc1ccc2c(c1)[C@@H]1NCC[C@@H]1[C@H](CO)N2	.	0	-90*	.
COc1ccc2c3c(n(C)c2c1)[C@H](CO)N(CC1CC1)CC31CCN(C(=O)Nc2ccccc2)CC1	.	-1	-65	.
COc1ccccc1C(=O)N1C[C@H]2[C@@H](c3ccccc31)[C@H](CO)N2C(=O)C1CCOCC1	.	-1	2	32
COc1ccc(NC(=O)N(C)C[C@H]2OCc3ccccc3-c3c(n(C)c4ccccc34)C(=O)N([C@@H](C)CO)C[C@@H]2C)c(OC)c1	.	-1	-85*	43
COCC(=O)N1CC(=O)N2[C@H](CO)[C@H](c3ccc(C#CC4CC4)cc3)[C@H]2C1	.	16	-9	.
COc1ccc(C#Cc2cnc3c(c2)C(=O)N([C@H](C)CO)C[C@H](C)[C@H](CN(C)S(=O)(=O)c2ccc(C)cc2)O3)cc1OC	1	-1	-85*	92
COc1cccc(NC(=O)N(C)C[C@@H]2Oc3cc(C#Cc4ccccc4)ccc3S(=O)(=O)N([C@@H](C)CO)C[C@H]2C)c1	.	-2	-68	125*
O=C(C1CCCCC1)N1CC(=O)N2[C@H](CO)[C@@H](c3ccc(C#CCc4ccccc4)cc3)[C@@H]2C1	.	-1	-83*	.
CNC(=O)C[C@H]1CC[C@H]2[C@@H](COc3ccc(NC(=O)Nc4ccc(C#N)cc4)cc3C(=O)N2C)O1	.	-1	19	5
C[C@@H]1CN([C@@H](C)CO)C(=O)c2ccccc2-c2ccccc2CO[C@H]1CN(C)CC1CC1	1	1	5	-42
CN(C)CC(=O)N1[C@H](C#N)[C@H](c2ccc(C#CC3CCCCC3)cc2)[C@@H]1CO	.	0	-33	93
O=C(C[C@@H]1CC[C@@H](NC(=O)C2CC2)[C@H](CO)O1)NC1CCC1	-1	-2	4	1
O=C(CN1CCOCC1)N1CCCCN2[C@H](CO)[C@H](c3ccc(-c4ccccc4)cc3)[C@H]2C1	.	3	15	70
O=C(Nc1ccc(F)cc1)N1CC(=O)N2[C@@H](CO)[C@H](c3ccc(-c4ccc(F)cc4)cc3)[C@@H]2C1	.	0	-41	.
C[C@@H]1CN([C@@H](C)CO)C(=O)c2cc(NC(=O)Nc3ccc(C(F)(F)F)cc3)ccc2O[C@@H]1CN(C)CC1CCCCC1	1	-1	-83*	71
C[C@H](CO)N1C[C@H](C)[C@H](CN(C)C(=O)c2ccc3c(c2)OCO3)Oc2cc(-c3ccccc3)ccc2S1(=O)=O	0	-1	-27	.
SMILES	IDH1 mut inh	KDM4C inh	Pf Dd2 growth	Tcruzi prolif
OC[C@@H]1Nc2ccc(-c3ccccc3)cc2[C@@H]2[C@H]1CCN2Cc1ccc(F)cc1	.	1	-71	75
COc1ccc(S(=O)(=O)N(C)C[C@@H]2Oc3c(NC(=O)CCCCCC(=O)Nc4ccccc4N)cccc3C(=O)N([C@H](C)CO)C[C@@H]2C)cc1	0	-3	-85*	.
COC(=O)c1c(NC(=O)c2ccc(Cn3cc(Cl)cn3)cc2)sc2c1CCC2	0	.	.	.
CCCC#Cc1cnc2c(c1)C(=O)N([C@H](C)CO)C[C@@H](C)[C@H](CN(C)Cc1cccnc1)O2	0	0	-28	7
CC(C)(O)C#Cc1cccc(-c2nc(C(=O)N[C@@H]3CCN(Cc4ccccc4)C3)cc3c2[C@H](CCO)N(S(=O)C(C)(C)C)C3)c1 (some centres not stated)	.	-4	-82*	.
C[C@@H]1CN([C@H](C)CO)C(=O)Cc2cc(NS(=O)(=O)c3ccc(F)cc3)ccc2O[C@H]1CN(C)Cc1ccc(Cl)c(Cl)c1	0	1	10	71
Cc1ccc(S(=O)(=O)N(C)C[C@@H]2OCCCC[C@H](C)Oc3ccc(NC(=O)c4ccccc4)cc3C(=O)N([C@@H](C)CO)C[C@H]2C)cc1	.	-4	-84*	82
CC(C)NC(=O)N1CC2(C1)[C@@H](c1ccccc1)[C@@H](CO)N2C(=O)c1ccccn1	.	0	40	.
O=C(C1CC1)N1CCCCN2[C@@H](CO)[C@@H](c3ccc(C#CC4CCCC4)cc3)[C@@H]2C1	.	0	-15	45
C/C=C/c1ccc2c(c1)O[C@@H](CN(C)C(=O)Cc1ccncc1)[C@H](C)CN([C@H](C)CO)S2(=O)=O	2	-1	-84*	17
CO[C@@H]1CN(C)C(=O)c2cc(NC(=O)c3ccc(Oc4ccccc4)cc3)ccc2OC[C@@H](C)NC[C@@H]1C	0	-1	-92*	7
COc1ccc(S(=O)(=O)Nc2ccc3c(c2)C(=O)N([C@H](C)CO)C[C@@H](C)[C@@H](CN(C)S(=O)(=O)c2ccc(OC)cc2)OCCCC[C@H](C)O3)cc1	1	0	-61	52
COc1ccc2c3c(n(C)c2c1)[C@@H](CO)N(C(=O)Nc1ccc(F)cc1)CC31CN(C(=O)c2ccccc2F)C1	.	-5	-92*	.
O=C(C[C@H]1CC[C@H]2[C@@H](COC[C@@H](O)CN2Cc2ccc3c(c2)OCO3)O1)Nc1ccccc1	.	1	-9	71
C[C@@H]1CCCCO[C@@H](CN(C)C(=O)Nc2ccc3c(c2)OCO3)[C@@H](C)CN([C@@H](C)CO)C(=O)c2cc(NC(=O)Nc3ccc(C(F)(F)F)cc3)ccc2O1	0	0	-92*	.
C[C@H]1CCCCO[C@H](CN(C)Cc2ccc(Cl)c(Cl)c2)[C@@H](C)CN([C@@H](C)CO)C(=O)c2cc(NC(=O)Nc3ccccc3)ccc2O1	.	-2	-61	69
COc1cccc(CN2CC3(CN(CC4CC4)C3)c3c([nH]c4cc(OC)ccc34)[C@@H]2CO)c1	.	-1	-58	.
COc1ccc(NC(=S)NCc2cn(-c3ccccc3)nc2-c2ccccc2)cc1OC	0	.	.	.
